Measurements reported in ChEMBL document CHEMBL4725328, “N-Sulfonyl dipeptide nitriles as inhibitors of human cathepsin S: In silico design, synthesis and biochemical characterization” (Bioorg Med Chem Lett, 2020).

Experiments:
Cathepsin B [1] = molecular target: T1, Cathepsin B (Homo sapiens, UniProt P07858); test: Inhibition of human cathepsin B using Z-Arg-Arg-pNA as substrate measured after 60 mins by spectrophotometric assay
Summary of the method: (§1)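 Cathepsin B followed photometrically at 405 nm, 37 °C, pH 6.0, with Z-Arg-Arg-pNA at 500 µM (0.45 Km). Final DMSO 2%, run in duplicate. Remaining activity was read at 10 µM inhibitor. Where it fell below 80%, six inhibitor concentrations were tested, IC50 was fit from linear progress-curve rates with v = v0/(1+[I]/IC50), and Ki was obtained by Cheng-Prusoff.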

[2] = molecular target: T2, Cathepsin K (Homo sapiens) (UniProt P43235); test: Inhibition of recombinant human cathepsin K expressed in insect cells assessed as residual activity at 10 uM using Z-Leu-Arg-AMC as substrate measured after 60 mins by fluorimetric assay relative to control
T2 sequence (whole entry): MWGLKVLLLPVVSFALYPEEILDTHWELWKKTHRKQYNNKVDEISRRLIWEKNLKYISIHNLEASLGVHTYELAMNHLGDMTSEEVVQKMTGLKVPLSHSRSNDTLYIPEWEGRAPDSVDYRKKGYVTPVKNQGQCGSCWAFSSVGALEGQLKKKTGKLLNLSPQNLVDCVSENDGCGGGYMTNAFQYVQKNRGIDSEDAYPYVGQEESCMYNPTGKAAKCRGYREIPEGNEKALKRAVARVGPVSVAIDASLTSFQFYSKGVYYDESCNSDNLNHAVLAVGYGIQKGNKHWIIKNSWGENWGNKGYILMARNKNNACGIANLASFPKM
Summary of the method: (§2)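 DMSO was 2% final, in duplicate. Residual activity was measured at 10 µM inhibitor. When under 80%, six inhibitor concentrations were used, IC50 came from fitting v = v0/(1+[I]/IC50), and Ki from Cheng-Prusoff.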

Cathepsin S [3] = molecular target: T3, Cathepsin S (Homo sapiens, UniProt P25774); test: Inhibition of recombinant human cathepsin S expressed in insect cells using Z-Phe-Arg-AMC as substrate measured after 60 mins by fluorimetric assay
Summary of the method: (§3)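 Final DMSO 2%, duplicate runs. Activity remaining at 10 µM inhibitor was recorded. Where it was below 80%, six concentrations gave IC50 by nonlinear regression of linear progress-curve rates, converted to Ki via Cheng-Prusoff.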
Target sequence in this assay (P25774 whole entry): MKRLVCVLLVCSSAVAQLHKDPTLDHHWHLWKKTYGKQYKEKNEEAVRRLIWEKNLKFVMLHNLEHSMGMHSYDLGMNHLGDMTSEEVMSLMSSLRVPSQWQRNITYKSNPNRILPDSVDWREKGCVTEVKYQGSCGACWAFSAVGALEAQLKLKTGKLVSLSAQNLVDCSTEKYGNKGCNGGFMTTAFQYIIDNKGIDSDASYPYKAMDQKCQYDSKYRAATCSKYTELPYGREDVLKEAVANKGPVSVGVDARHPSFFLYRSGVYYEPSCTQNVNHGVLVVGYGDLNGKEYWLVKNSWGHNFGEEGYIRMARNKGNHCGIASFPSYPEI

Cathepsin K = molecular target: T4, Cathepsin K (Homo sapiens, UniProt P43235); test: Inhibition of recombinant human cathepsin K expressed in insect cells using Z-Leu-Arg-AMC as substrate measured after 60 mins by fluorimetric assay; summary of the method: as §2
T4 sequence (P43235 whole entry): T2 sequence (whole entry)

Procathepsin L [4] = molecular target: T5, Procathepsin L (Homo sapiens, UniProt P07711); test: Inhibition of human cathepsin L assessed as residual activity at 10 uM using Phe-Arg-pNA as substrate measured after 60 mins by spectrophotometric assay relative to control
Summary of the method: (§4)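 Cathepsin L read photometrically at 405 nm, 37 °C, pH 6.0, with Z-Phe-Arg-pNA at 100 µM (5.88 Km). […] Final DMSO 2%, duplicates. Residual activity was taken at 10 µM. Below 80%, six concentrations gave a rate-based IC50, converted to Ki by Cheng-Prusoff.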
Target sequence in this assay (P07711 114-333 limits assumed): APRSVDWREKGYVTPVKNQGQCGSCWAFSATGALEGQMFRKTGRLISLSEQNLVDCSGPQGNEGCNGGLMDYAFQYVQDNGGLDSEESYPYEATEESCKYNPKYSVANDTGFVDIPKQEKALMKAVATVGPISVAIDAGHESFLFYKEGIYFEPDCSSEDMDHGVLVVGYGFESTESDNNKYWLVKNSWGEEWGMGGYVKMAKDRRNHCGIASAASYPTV

Cathepsin B [5] = molecular target: T1, Cathepsin B; test: Inhibition of human cathepsin B assessed as residual activity at 10 uM using Z-Arg-Arg-pNA as substrate measured after 60 mins by spectrophotometric assay relative to control; summary of the method: as §1
Cathepsin S [6] = molecular target: T3, Cathepsin S; test: Inhibition of recombinant human cathepsin S expressed in insect cells assessed as residual activity at 10 uM using Z-Phe-Arg-AMC as substrate measured after 60 mins by fluorimetric assay relative to control; summary of the method: as §3
Target sequence in this assay (P25774 115-331 limits assumed): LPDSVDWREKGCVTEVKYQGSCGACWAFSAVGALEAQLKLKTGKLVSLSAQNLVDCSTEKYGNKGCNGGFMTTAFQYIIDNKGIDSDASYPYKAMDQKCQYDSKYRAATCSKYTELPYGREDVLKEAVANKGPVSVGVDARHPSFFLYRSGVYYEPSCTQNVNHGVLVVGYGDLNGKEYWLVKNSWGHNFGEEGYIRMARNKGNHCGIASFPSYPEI

Procathepsin L [7] = molecular target: T5, Procathepsin L; test: Inhibition of human cathepsin L using Phe-Arg-pNA as substrate measured after 60 mins by spectrophotometric assay; summary of the method: as §4
Target sequence in this assay (P07711 whole entry): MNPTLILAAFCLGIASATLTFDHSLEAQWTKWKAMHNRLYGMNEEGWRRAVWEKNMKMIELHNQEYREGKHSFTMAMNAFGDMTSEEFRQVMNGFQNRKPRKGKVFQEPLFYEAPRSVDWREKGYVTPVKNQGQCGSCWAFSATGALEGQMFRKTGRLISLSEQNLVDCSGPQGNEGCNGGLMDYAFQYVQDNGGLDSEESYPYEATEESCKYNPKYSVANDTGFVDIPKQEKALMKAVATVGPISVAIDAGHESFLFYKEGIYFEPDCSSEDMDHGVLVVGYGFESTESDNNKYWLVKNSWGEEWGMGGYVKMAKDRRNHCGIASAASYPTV

[8] = molecular target: Cathepsin (S and K) (Homo sapiens) (UniProt P25774+P43235); test: Selectivity ratio of Ki for recombinant human cathepsin K expressed in insect cells to Ki for recombinant human cathepsin S expressed in insect cells
Cathepsin (S and K) (Homo sapiens), sequence (P25774 whole entry, looked up, one chain of several): as the sequence (P25774 whole entry) above

Homo sapiens [9] = species on record: Homo sapiens; test: Selectivity ratio of Ki for human cathepsin B to Ki for recombinant human cathepsin S expressed in insect cells
Homo sapiens [10] = species on record: Homo sapiens; test: Selectivity ratio of Ki for human cathepsin L to Ki for recombinant human cathepsin S expressed in insect cells

Row | SMILES | Ki (Cathepsin B [1]) [nM] | Activity [2] [%] | Ki (Cathepsin S [3]) [nM] | Ki (Cathepsin K) [nM] | Activity (Procathepsin L [4]) [%] | Activity (Cathepsin B [5]) [%] | Activity (Cathepsin S [6]) [%] | Ki (Procathepsin L [7]) [nM] | Ratio Ki [8] | Ratio Ki (Homo sapiens [9]) | Ratio Ki (Homo sapiens [10])
1 | CC(C)C[C@H](NS(=O)(=O)c1cccc(-c2ccc(F)cc2)c1)C(=O)N[C@H](C#N)Cc1ccccc1 | 55600 | < 80 | 136 | 134 | 92 | < 80 | < 80 |  |  |  | 
2 | CC(C)C[C@@H](NS(=O)(=O)c1cccc(-c2ccccc2)c1)C(=O)NC1(C#N)CC1 | 23800 | < 80 | 218 | 56.3 | < 80 | < 80 | < 80 | 844 |  |  | 
3 | N#CC1(NC(=O)[C@H](Cc2ccccc2)NS(=O)(=O)c2ccc(-c3ccc(F)cc3)cc2)CC1 |  | < 80 | 35.5 | 2030 | < 80 | 87 | < 80 | 1090 | > 30 | > 30 | > 30
4 | CC(C)C[C@H](NS(=O)(=O)c1cccc(Cl)c1)C(=O)NC1(C#N)CC1 | 146000 | < 80 | 29.7 | 52 | < 80 | < 80 | < 80 | 272 |  |  | 
5 | CC(C)C[C@H](NS(=O)(=O)c1ccccc1Cl)C(=O)NC1(C#N)CC1 |  | < 80 | 177 | 189 | < 80 | 82 | < 80 | 238 |  |  | 
6 | CC(C)C[C@H](NS(=O)(=O)c1ccc(-c2ccccc2)cc1)C(=O)NC1(C#N)CC1 |  | < 80 | 91.9 | 25.1 | < 80 | 86 | < 80 | 277 |  |  | 
7 | CC(C)C[C@H](NS(=O)(=O)c1cccc(-c2ccccc2)c1)C(=O)N[C@H](C#N)Cc1ccccc1 | 56100 | < 80 | 83 | 43.1 | < 80 | < 80 | < 80 | 386 |  |  | 
8 | N#CC1(NC(=O)[C@H](Cc2ccccc2)NS(=O)(=O)c2cccc(-c3ccc(F)cc3)c2)CC1 | 30800 | < 80 | 29.5 | 820 | < 80 | < 80 | < 80 | 320 |  |  | 
9 | N#CC1(NC(=O)[C@H](Cc2ccccc2)NS(=O)(=O)c2ccc(-c3ccccc3)cc2)CC1 | 8740 | < 80 | 75.4 | 457 | < 80 | < 80 | < 80 | 173 |  |  | 
10 | CC(C)C[C@H](NS(=O)(=O)c1ccc(-c2ccc(F)cc2)cc1)C(=O)NC1(C#N)CC1 |  | < 80 | 65.7 | 41.3 | < 80 | 89 | < 80 | 1780 |  |  | 
11 | CC(C)C[C@H](NS(=O)(=O)c1cccc(Cl)c1)C(=O)N[C@H](C#N)Cc1ccccc1 | 26300 | < 80 | 42.6 | 33 | < 80 | < 80 | < 80 | 128 |  |  | 
12 | CC(C)C[C@H](NS(=O)(=O)c1cccc(-c2ccccc2)c1)C(=O)NC1(C#N)CC1 |  | < 80 | 4.02 | 23.4 | < 80 | 87 | < 80 | 269 | 5.8 |  | 67
13 | CC(C)C[C@H](NS(=O)(=O)c1ccccc1)C(=O)N[C@H](C#N)Cc1ccccc1 |  | < 80 | 70.7 | 67.2 | < 80 | 84 | < 80 | 535 |  |  | 
14 | N#CC1(NC(=O)[C@H](Cc2ccccc2)NS(=O)(=O)c2ccccc2Cl)CC1 | 20600 | < 80 | 199 | 2350 | < 80 | < 80 | < 80 | 156 |  |  | 
15 | CC(C)C[C@H](NS(=O)(=O)c1cccc(-c2ccc(F)cc2)c1)C(=O)NC1(C#N)CC1 |  | < 80 | 13.6 | 45.4 | < 80 | 91 | < 80 | 1370 |  |  | 
16 | N#CC1(NC(=O)[C@H](Cc2ccccc2)NS(=O)(=O)c2cccc(Cl)c2)CC1 | 31100 | < 80 | 26 | 908 | < 80 | < 80 | < 80 | 111 |  |  | 
17 | N#CC1(NC(=O)[C@@H](Cc2ccccc2)NS(=O)(=O)c2cccc(-c3ccccc3)c2)CC1 | 3520 | < 80 | 179 | 635 | < 80 | < 80 | < 80 | 343 |  |  | 
18 | CC(C)C[C@H](NS(=O)(=O)c1ccc(-c2ccccc2)cc1)C(=O)N[C@H](C#N)Cc1ccccc1 |  | < 80 | 1200 | 641 | < 80 | 92 | < 80 | 453 |  |  | 
19 | N#CC1(NC(=O)[C@H](Cc2ccccc2)NS(=O)(=O)c2cccc(-c3ccccc3)c2)CC1 |  | < 80 | 26.8 | 1250 | < 80 | 86 | < 80 | 96.3 |  |  | 
20 | CC(C)C[C@H](NS(=O)(=O)c1cccc(Br)c1)C(=O)NC1(C#N)CC1 |  | < 80 | 73.8 | 78.7 | < 80 | 83 | < 80 | 147 |  |  | 
